Test results from ChEMBL document CHEMBL2016564, “Conformationally restricted novel pyrazole derivatives: synthesis of 1,8-disubstituted 5,5-dimethyl-4,5-dihydro-1H-benzo[g]indazoles as a new class of PDE4 inhibitors” (Bioorg Med Chem Lett, 2012).

Columns and labels:
[1] = target: T1, 3',5'-cyclic-AMP phosphodiesterase 4B (Homo sapiens, UniProt Q07343); assay: Inhibition of recombinant His-tagged PDE4B expressed in Sf9 cells using cAMP as substrate at 30 uM preincubated for 15 mins prior substrate addition measured after 1 hr by […]
T1 sequence (Q07343 whole entry): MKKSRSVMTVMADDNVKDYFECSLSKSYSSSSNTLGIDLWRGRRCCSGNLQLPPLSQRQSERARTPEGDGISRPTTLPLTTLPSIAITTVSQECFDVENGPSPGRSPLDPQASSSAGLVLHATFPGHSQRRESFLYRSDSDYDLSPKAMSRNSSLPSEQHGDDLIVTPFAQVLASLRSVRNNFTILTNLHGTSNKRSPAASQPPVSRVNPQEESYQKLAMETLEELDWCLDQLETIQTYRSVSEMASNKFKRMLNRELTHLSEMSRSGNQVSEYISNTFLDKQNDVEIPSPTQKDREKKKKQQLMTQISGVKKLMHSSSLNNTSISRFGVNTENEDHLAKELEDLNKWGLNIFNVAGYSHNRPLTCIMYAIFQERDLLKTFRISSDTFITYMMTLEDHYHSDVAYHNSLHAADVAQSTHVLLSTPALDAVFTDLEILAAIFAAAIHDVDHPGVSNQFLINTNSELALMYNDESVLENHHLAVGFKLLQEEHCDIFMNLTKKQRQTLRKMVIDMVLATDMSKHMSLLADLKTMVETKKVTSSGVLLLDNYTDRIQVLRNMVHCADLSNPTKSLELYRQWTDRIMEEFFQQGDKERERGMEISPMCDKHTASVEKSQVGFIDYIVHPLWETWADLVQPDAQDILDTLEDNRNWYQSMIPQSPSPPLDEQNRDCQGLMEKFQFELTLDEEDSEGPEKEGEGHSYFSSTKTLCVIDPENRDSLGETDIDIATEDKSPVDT
How it was run: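 In-house purified PDE4B (10 ng) was preincubated 15 min with compound or DMSO vehicle, followed by 1 h with cAMP substrate. After stop solution, detection reagent was applied for 10 min in the dark and luminescence (RLU) was read. % inhibition was taken against vehicle-control RLU and reported as the average with SD.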

[2] = target: 3',5'-cyclic-AMP phosphodiesterase 4D (Homo sapiens) (UniProt Q08499); assay: Inhibition of PDE4D using cAMP as substrate at 30 uM preincubated for 15 mins prior substrate addition measured after 1 hr by […]
Sequence of 3',5'-cyclic-AMP phosphodiesterase 4D (Homo sapiens) (Q08499 whole entry): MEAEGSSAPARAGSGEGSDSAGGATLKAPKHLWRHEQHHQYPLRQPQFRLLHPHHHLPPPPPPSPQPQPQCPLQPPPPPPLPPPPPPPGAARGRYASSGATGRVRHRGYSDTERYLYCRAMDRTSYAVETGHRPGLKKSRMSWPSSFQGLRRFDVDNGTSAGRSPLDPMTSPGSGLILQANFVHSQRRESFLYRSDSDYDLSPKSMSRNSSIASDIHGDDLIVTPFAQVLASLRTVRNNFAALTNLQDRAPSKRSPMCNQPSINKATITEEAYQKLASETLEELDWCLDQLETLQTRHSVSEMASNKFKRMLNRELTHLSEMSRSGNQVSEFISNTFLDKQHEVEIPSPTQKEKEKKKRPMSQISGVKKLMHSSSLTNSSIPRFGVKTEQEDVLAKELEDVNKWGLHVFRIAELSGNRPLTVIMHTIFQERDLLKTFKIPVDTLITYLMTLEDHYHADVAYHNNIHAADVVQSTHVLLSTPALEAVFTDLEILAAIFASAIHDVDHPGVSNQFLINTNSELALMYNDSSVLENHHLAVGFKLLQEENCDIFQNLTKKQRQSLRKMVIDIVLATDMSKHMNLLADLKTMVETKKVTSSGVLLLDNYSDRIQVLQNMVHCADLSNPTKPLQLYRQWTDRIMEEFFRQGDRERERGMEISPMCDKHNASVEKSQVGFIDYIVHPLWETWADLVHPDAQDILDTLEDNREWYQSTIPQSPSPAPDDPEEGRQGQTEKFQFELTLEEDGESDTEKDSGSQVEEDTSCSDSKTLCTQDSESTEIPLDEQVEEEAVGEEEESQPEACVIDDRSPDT
How it was run: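 Commercially sourced PDE4D (0.5 ng) was preincubated 15 min with compound or DMSO vehicle, then incubated 1 h with cAMP substrate. The reaction was halted with stop solution, and detection reagent was added for 10 min in the dark. Luminescence (RLU) was read, and % inhibition = (vehicle RLU − inhibitor RLU)/vehicle RLU × 100.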

[3] = target: T1, 3',5'-cyclic-AMP phosphodiesterase 4B

inhibition [1]	inhibition [2]	IC50 [3]	Structure (SMILES)
72.1%	55.8%		CC1(C)Cc2cnn(-c3ccccc3)c2-c2cc([N+](=O)[O-])ccc21
76.2%	50%	4.57 µM	CC1(C)Cc2cnn(-c3ccccc3)c2-c2cc(Br)ccc21
75.1%			CC1(C)Cc2cnn(-c3ccc(F)cc3)c2-c2cc(NS(C)(=O)=O)ccc21
64.9%			Cc1ccc(-n2ncc3c2-c2cc(Br)ccc2C(C)(C)C3)cc1
72.7%	54.9%		Cc1cccc(-n2ncc3c2-c2cc([N+](=O)[O-])ccc2C(C)(C)C3)c1C
75.6%			CC1(C)Cc2cnn(-c3ccc(F)cc3)c2-c2cc(NS(=O)(=O)c3ccccc3)ccc21
71.4%	41.7%		CC1(C)Cc2cnn(C(C)(C)C)c2-c2cc(Br)ccc21
68.2%			Cc1ccc(-n2ncc3c2-c2cc([N+](=O)[O-])ccc2C(C)(C)C3)cc1
42.2%			CC1(C)Cc2cnn(-c3ccc(C(F)(F)F)cc3)c2-c2cc(Br)ccc21
56.8%			CC(C)n1ncc2c1-c1cc(Br)ccc1C(C)(C)C2
60.3%			CC1(C)Cc2cnn(-c3ccc(Br)cc3)c2-c2cc(Br)ccc21
68.1%			CC1(C)Cc2cnn(-c3ccc(Cl)cc3)c2-c2cc(Br)ccc21
66.8%			CC1(C)Cc2cnn(-c3ccc(F)cc3)c2-c2cc([N+](=O)[O-])ccc21
72.2%	65.4%		CC1(C)Cc2cnn(-c3ccc(F)cc3)c2-c2cc(Br)ccc21
